Assay outcomes from PubChem BioAssay.
An excerpt weighted towards active compounds, which were near 2.3% of everything screened.
TRPC6 activator = mouse TRPC6 channel activators, primary screen, cell-based, HEK293, membrane potential dye. Short transient receptor potential channel 6 (Mus musculus), Q61143. HEK293-TRPC6 membrane potential dye fluorescence; stronger effect = higher value. B-score at 10 µM. actives 0.13% (n = 310,000);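 active = B-score of the integrated fluorescence ratio above library mean plus 3 SD, and starting fluorescence ratio within library mean plus 5 SD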;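 also: higher score means more depolarization so channel activation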
Target sequence (Q61143 whole entry, looked up): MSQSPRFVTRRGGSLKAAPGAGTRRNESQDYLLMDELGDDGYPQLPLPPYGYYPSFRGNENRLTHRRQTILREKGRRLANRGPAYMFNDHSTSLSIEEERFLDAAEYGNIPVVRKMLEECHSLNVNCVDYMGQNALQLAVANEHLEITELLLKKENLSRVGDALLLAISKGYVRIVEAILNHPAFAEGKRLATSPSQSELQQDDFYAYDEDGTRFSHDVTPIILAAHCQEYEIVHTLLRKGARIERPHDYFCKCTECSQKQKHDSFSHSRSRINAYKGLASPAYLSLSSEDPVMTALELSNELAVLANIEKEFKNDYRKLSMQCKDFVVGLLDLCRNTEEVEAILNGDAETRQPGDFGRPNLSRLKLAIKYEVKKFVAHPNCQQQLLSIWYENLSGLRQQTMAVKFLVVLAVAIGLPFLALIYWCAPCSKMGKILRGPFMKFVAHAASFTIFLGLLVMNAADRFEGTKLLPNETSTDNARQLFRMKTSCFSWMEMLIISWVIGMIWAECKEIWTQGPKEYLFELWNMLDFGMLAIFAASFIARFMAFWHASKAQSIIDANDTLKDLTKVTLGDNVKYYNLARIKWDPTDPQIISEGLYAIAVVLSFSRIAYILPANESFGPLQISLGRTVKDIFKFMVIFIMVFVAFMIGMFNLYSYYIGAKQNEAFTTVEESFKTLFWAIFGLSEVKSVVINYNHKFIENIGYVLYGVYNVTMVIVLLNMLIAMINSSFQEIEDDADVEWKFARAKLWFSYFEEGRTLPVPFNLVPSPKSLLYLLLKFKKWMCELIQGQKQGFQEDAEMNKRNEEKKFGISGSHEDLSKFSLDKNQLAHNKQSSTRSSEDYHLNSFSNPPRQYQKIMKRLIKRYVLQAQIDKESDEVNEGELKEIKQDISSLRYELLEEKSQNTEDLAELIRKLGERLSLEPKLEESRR
TRPC4 PAM = positive allosteric modulators of TRPC4, primary screen, cell-based, mouse TRPC4beta, HEK293 mu-opioid, Fluo-4 calcium; AID 2227, 2009; actives 0.42% (n = 310,000); B-score at 10 µM; DAMGO EC20, Fluo-4 Ca2+ flux; stronger effect = higher value;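 active = B-score of calcium response area above 5 SD of library B-scores, with initial fluorescence ratio within 5 SD of library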
TRPC6 inhibitor = mouse TRPC6 channel inhibitors, primary screen, cell-based, HEK293, membrane potential dye. Short transient receptor potential channel 6 (Mus musculus), Q61143. ACh-evoked depolarization; stronger effect = lower value. B-score at 10 µM. actives 1.1% (n = 310,000). AID 2553, 2010;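 active = B-score under library mean minus 3 SD, initial fluorescence not abnormally high, positive integrated signal ratio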;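 also: B-score derived from integrated fluorescence ratio over the kinetic read; more negative B-score means stronger inhibition of depolarization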
TRPC4 inh = inhibitors of mouse TRPC4 channel, primary screen, Fluo4 calcium, HEK293 TRPC4beta/mu-opioid cells. Short transient receptor potential channel 4 (Mus musculus), Q9QUQ5. DAMGO-evoked Fluo4 calcium flux; stronger effect = lower value. B-score at 10 µM. actives 0.39% (n = 300,000). AID 2247, 2010;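 active = B-score over 3 SD under the library average, no early fluorescence shift, positive overall ratio signal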
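Assay system: TRPC4beta/mu-opioid receptor HEK293 cell line; compound dosing: single concentration per test compound; detection: Fluo4 Ca2+ flux fluorescence; evaluation: per-well B score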
TRPC4 act = activators of mouse TRPC4 channel, primary screen, Fluo4 calcium, HEK293 TRPC4beta/mu-opioid cells; Fluo4 calcium fluorescence; stronger effect = higher value; actives 0.49% (n = 310,000); Short transient receptor potential channel 4 (Mus musculus), Q9QUQ5; AID 2237, 2010; B-score at 10 µM;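 active = B-score above 5 SD of library B-scores, and initial fluorescence ratio not above library mean plus 5 SD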;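 also: positive B-score marks a calcium rise read as TRPC4 activation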
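Incubation: 45 min room-temperature Fluo4 loading, 110 s read / System: HEK293 cells stably co-expressing mouse TRPC4beta and mu-opioid receptor / Signal: Fluo4 fluorescence, kinetic / Control set: buffer (low) and maximal DAMGO (high) / Measure: integrated baseline-normalised fluorescence ratio, converted to per-well B score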
Large screens that a line does not name were inactive.

O=C(CN(CC1CCCO1)C(=O)c1nsc(Cl)c1Cl)NC1CCCC1 (stereo not given)	none
S=C(NCCc1ccccn1)NC1CCCCC1	TRPC4 act 97
CC1(C)OC(C(O)(c2ccccc2)c2ccccc2)[C@@H](C(O)(c2ccccc2)c2ccccc2)O1 (stereo not given in full)	none (no result: TRPC4 inh)
CNCC(O)COc1cccc(OC)c1 (stereo not given)	none
NC(=O)c1ccc(N2CCN(c3ncc(C(F)(F)F)cc3Cl)CC2)cc1	TRPC4 PAM 17
CCCCN(C)CCNC(=O)c1cc(-c2cccnc2)nc2ccc(S(=O)(=O)N3CCC(C)CC3)cc12	TRPC4 act 57
CC(=O)c1ccc(OCC(O)CN2CCN(S(=O)(=O)c3c(C)cc(C)cc3C)CC2)cc1 (stereo not given)	TRPC4 PAM 22
COc1ccc(OC)c2c(C)cc(N3CCN(C(=O)c4ccc(C)cc4)CC3)nc12	none
O=S(=O)(c1ccccc1Cl)N1CCC(Cc2ccccc2)CC1	TRPC4 PAM 20
COc1ccc(-c2noc(N3CCC(C(=O)NCCCN4CCCCC4)CC3)n2)cc1	none
COCCNC(=O)C(c1ccc(C)cc1)N(C(=O)C(=O)NC1CCCC1)c1ccc2c(c1)OCCO2 (stereo not given)	none
CC(C)C[C@@H](COc1ccccc1)N1CCN(CCc2ccccc2)CCC1=O	none (no result: TRPC4 inh)
CCCN(CCC)CCNC(=O)CCC(=O)Nc1ccc2nc(N3CCOCC3)cc(C)c2c1	TRPC4 act 97
CCc1ccccc1NC(=S)N(CCCN(C)C)Cc1cc2cc3c(cc2[nH]c1=O)OCO3	TRPC4 inh -8
COc1cc(C2N(c3ccc(Cl)c(Cl)c3)C(=O)C3CCCN32)cc(OC)c1OC (stereo not given)	TRPC4 act 81
O=C(COc1ccc(Br)cc1)c1ccc2c(c1)CCCC2	TRPC4 PAM 12
CCCCOc1ccc(S(N)(=O)=O)cc1	none
COc1ccccc1CNCC(c1ccccc1)c1ccccc1	TRPC4 inh -6
Cc1c(N2C(=O)/C(=C\C3CC=CCC3)SC2=S)c(=O)n(-c2ccccc2)n1C (stereo not given)	TRPC4 PAM 17
CCOC(=O)N1CCN(C(=O)CSc2nnc3[nH]c(=O)c(C)c(C)n23)CC1	none
CCOC(=O)C1(CCOc2ccccc2)CCN(Cc2cccs2)CC1	TRPC4 inh -5
COc1ccccc1CNC(=O)COC(=O)c1nc(Cl)ccc1Cl	none
Cc1cccc(C(=O)NC(=S)NNC(=O)c2cccs2)c1	TRPC4 act 236
O=C(NCC(=O)N1CCN(c2ccccc2)CC1)c1ccccc1	none
Cc1c(C(=O)N2CCCC2)oc2c1-c1nn(CC(=O)NCCCOC(C)C)cc1CC2	none
Cc1cc(N2CCOCC2)nc2ccc(NC(=O)CCC(=O)N3CCN(c4ccc(F)cc4)CC3)cc12	none
C/C=C/Cn1c(SCCCc2ccccc2)nc2c1c(=O)[nH]c(=O)n2C	TRPC4 PAM 86
Cc1ccc2oc(C(=O)NCC(c3ccco3)N(C)C)c(C)c2c1 (stereo not given)	TRPC4 inh -6
COc1cc(C2(c3ccc(O)c(OC)c3)C(=O)Nc3c(C)cc(Br)cc32)ccc1O	TRPC4 PAM 27
O=C(COC(=O)Cn1cnc2ccccc2c1=O)Nc1ccc(Cl)cc1	none
Fc1ccc(NC(=S)NCCc2ccccn2)cc1	TRPC4 act 213
COc1cc(C2N(c3ccc(Cl)cc3)C(=O)C3CCCN32)cc(OC)c1OC (stereo not given)	none
O=C(CSc1nnc(-c2ccccc2Cl)o1)N1CCCC1	none
COc1ccccc1-n1cc(CN2CCCC(CO)(Cc3cccc(Cl)c3)C2)cn1 (stereo not given)	TRPC4 inh -5
CCOC(=O)c1nnsc1N	none
O=C(NCCCN1CCN(c2cccc(Cl)c2)CC1)C1CCC(=O)N1Cc1ccccc1Cl (stereo not given)	TRPC4 inh -6
COc1cc(C2N(c3cccc(Cl)c3)C(=O)C3CCCN32)cc(OC)c1OC (stereo not given)	TRPC4 PAM 14
CC1CCN(c2nc(Cl)nc(Nc3ccc([N+](=O)[O-])cc3)n2)CC1	TRPC4 PAM 47
C=CCn1c(SCCOC)nc2c1c(=O)[nH]c(=O)n2C	none
CCN1CCN(c2ccc(S(=O)(=O)N3CCCCC3)cc2NC(=O)c2cccc(F)c2)CC1	TRPC4 PAM 17
COc1ccccc1N1CCN(C2CCCN(Cc3ccccc3OCCO)C2)CC1 (stereo not given)	TRPC4 PAM 12
C=CCSc1nc2c(c(=O)[nH]c(=O)n2C)n1C/C=C(/C)Cl	TRPC4 inh -7
COc1cc2c(cc1OC)C(c1ccccc1Cl)N(C)CC2 (stereo not given)	none
CCCN(C(=O)C1=COCCO1)c1c(N)n(Cc2ccccc2)c(=O)[nH]c1=O	none
CC1Sc2ccc(S(=O)(=O)CCC(=O)Nc3ccccn3)cc2NC1=O (stereo not given)	none
CCCOc1ccc(CCCN=C(N)N)cc1Cl	TRPC4 act 53
O=C(O)c1ccc(N/N=C/c2ccc(-c3cccc(Cl)c3)o2)cc1	TRPC4 inh -6
CN(C)CCCN(C(=O)c1ccc(S(=O)(=O)N(C)C2CCCCC2)cc1)c1nc2ccc(F)cc2s1	TRPC4 act 140
O=C(c1cccc([N+](=O)[O-])c1)N1CCCC(C(=O)N2CCCCCC2)C1 (stereo not given)	TRPC4 PAM 29
CN(C)C(CNC(=S)Nc1ccccc1)c1cccnc1 (stereo not given)	TRPC4 act 75
COc1ccc([N+](=O)[O-])cc1NCc1ccco1	TRPC4 inh -6
CCC(=O)C1CCCN(C(=O)c2ccc(OC)c(OC3CCN(C(C)=O)CC3)c2)C1 (stereo not given)	none
COc1cccc(-c2c(C(=O)N/N=C/c3ccoc3)nnn2-c2nonc2N)c1	none
O=C1CCN(CCc2ccccc2)CCN1[C@H](COc1ccccc1)Cc1ccccc1	TRPC4 act 67 (no result: TRPC4 inh)
CSCCC(NC(=O)c1ccco1)C(=O)N1CCN(Cc2ccccc2)CC1 (stereo not given)	none
COc1ccc(CCN2C(=O)CSC2=Nc2ccc(C)cc2C)cc1OC	none
COc1ccc(N2CCN(C(=O)c3ccc(N(C)S(=O)(=O)c4ccc(C)cc4)cc3)CC2)cc1	TRPC4 PAM 38, TRPC4 act 44
CN1CCN(c2ccc(NC(=O)c3ccc(-c4cccc([N+](=O)[O-])c4)o3)cc2)CC1	TRPC4 act 167
